The source made the active and inactive calls. The calls are words filed in the database; no cut-off is given here.
Assays:
Oryctolagus cuniculus [1] = organism: Oryctolagus cuniculus; test: Inhibition of 20s constitutive proteasome beta 2 subunit trypsin-like activity in rabbit erythrocytes using Boc-LRR-AMC as substrate at 100 uM incubated for 15 mins prior to substrate addition measured after 45 mins by fluorescence assay relative to control; format: cell-based
In short: (§1)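 Purified rabbit erythrocyte constitutive 20S fraction, 0.27 nM enzyme, pre-incubated 15 min with or without inhibitor, then Boc-LRR-AMC added. Buffer at pH 7.5. Fluorescence read-out. IC50 is from a plot of percent inhibition against inhibitor concentration, Hill-equation fit.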

[2] = Inhibition of 20s constitutive proteasome beta 5 subunit chymotrypsin-like activity in rabbit erythrocytes using Suc-LLVY-AMC as substrate incubated for 15 mins prior to substrate addition measured after 45 mins by fluorescence assay; format: cell-based, Oryctolagus cuniculus
In short: (§2)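 Purified rabbit erythrocyte constitutive 20S fraction, 0.27 nM enzyme, pre-incubated 15 min with or without inhibitor before substrate addition. Buffer pH 7.5: 20 mM Tris, 1 mM DTT, 10% glycerol, 0.02% (w/v) SDS. Fluorescence read-out. IC50 is from a percent inhibition versus concentration plot, fitted with a Hill-type equation.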

[3] = Inhibition of 20s constitutive proteasome beta 1 subunit caspase-like activity in rabbit erythrocytes using Z-LLE-betaNA as substrate incubated for 15 mins prior to substrate addition measured after 45 mins by fluorescence assay; format: cell-based, Oryctolagus cuniculus; in short: as §2
[4] = Inhibition of 20s constitutive proteasome beta 2 subunit trypsin-like activity in rabbit erythrocytes using Boc-LRR-AMC as substrate incubated for 15 mins prior to substrate addition measured after 45 mins by fluorescence assay; format: cell-based, Oryctolagus cuniculus; in short: as §1
[5] = target: Cathepsin B (Homo sapiens) (UniProt P07858); test: Inhibition of human cathepsin B using Z-RR-AMC as substrate by fluorescence assay
In short: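 Human cathepsin B fraction, Z-RR-AMC substrate, at 37 °C in 352 mM KH2PO4, 48 mM Na2HPO4, 1 mM EDTA, 1 mM DTT, pH 6. Fluorescence read-out. IC50 is from percent inhibition versus inhibitor concentration.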

[6] = target: T1, Calpain-1 catalytic subunit (Homo sapiens) (UniProt P07384); test: Inhibition of human calpain-1 using Suc-LLVY-AMC as substrate by fluorescence assay
T1 sequence (whole entry): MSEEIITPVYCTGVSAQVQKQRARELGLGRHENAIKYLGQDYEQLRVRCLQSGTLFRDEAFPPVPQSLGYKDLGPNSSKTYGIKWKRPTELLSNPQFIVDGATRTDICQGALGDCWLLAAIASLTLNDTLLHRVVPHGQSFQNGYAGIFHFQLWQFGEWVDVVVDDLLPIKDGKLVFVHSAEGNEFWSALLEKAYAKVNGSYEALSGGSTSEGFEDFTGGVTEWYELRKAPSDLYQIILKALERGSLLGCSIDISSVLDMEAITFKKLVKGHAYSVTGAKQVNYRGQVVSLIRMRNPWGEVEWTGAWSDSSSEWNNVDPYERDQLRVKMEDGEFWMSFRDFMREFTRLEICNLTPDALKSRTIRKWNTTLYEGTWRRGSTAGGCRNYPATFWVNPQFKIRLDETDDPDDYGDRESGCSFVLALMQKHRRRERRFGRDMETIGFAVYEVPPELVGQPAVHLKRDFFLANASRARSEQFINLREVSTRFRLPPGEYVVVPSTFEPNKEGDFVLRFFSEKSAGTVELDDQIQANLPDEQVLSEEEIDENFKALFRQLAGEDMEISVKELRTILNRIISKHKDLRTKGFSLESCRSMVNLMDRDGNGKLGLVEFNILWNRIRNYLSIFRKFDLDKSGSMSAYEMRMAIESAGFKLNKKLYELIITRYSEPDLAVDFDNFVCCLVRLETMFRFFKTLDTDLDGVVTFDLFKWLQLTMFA
In short: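 Human calpain I fraction, Suc-LLVY-AMC substrate, at 25 °C in 50 mM Tris, 10 mM DTT with CaCl2, pH 7.2. Fluorescence read-out. IC50 is from percent inhibition versus inhibitor concentration.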

Oryctolagus cuniculus [7] = organism: Oryctolagus cuniculus; test: Inhibition of 20s constitutive proteasome beta 2 subunit trypsin-like activity in rabbit erythrocytes using Boc-LRR-AMC as substrate at 50 uM incubated for 15 mins prior to substrate addition measured after 45 mins by fluorescence assay relative to control; format: cell-based; in short: as §1
Oryctolagus cuniculus [8] = organism: Oryctolagus cuniculus; test: Inhibition of 20s constitutive proteasome beta 5 subunit chymotrypsin-like activity in rabbit erythrocytes using Suc-LLVY-AMC as substrate at 100 uM incubated for 15 mins prior to substrate addition measured after 45 mins by fluorescence assay relative to control; format: cell-based; in short: as §2
Oryctolagus cuniculus [9] = organism: Oryctolagus cuniculus; test: Inhibition of 20s constitutive proteasome beta 1 subunit caspase-like activity in rabbit erythrocytes using Z-LLE-betaNA as substrate at 100 uM incubated for 15 mins prior to substrate addition measured after 45 mins by fluorescence assay relative to control; format: cell-based; in short: as §2

| IC50 [2] | IC50 [3] | inhibition [5] | inhibition [6] | IC50 [4] | Structure (SMILES) | further results |
| --- | --- | --- | --- | --- | --- | --- |
| Not Active | Not Active |  |  |  | Cc1sc2ncn(CCc3ccccc3)c(=O)c2c1C | inhibition (Oryctolagus cuniculus [1]): 42% |
| Not Active | Not Active |  |  |  | C=C1c2c(ncn(-c3ccc(Br)cc3)c2=O)OC1(C)C | inhibition (Oryctolagus cuniculus [1]): 29% |
| Not Active | Not Active |  |  |  | C=C1c2c(nc[nH]c2=O)OC1(C)C | IC50 ([4]; read-out: IC50): 59 µM |
| Not Active |  | inactive | inactive |  | CC1(C)OC(=O)c2c1ccnc2N | inhibition (Oryctolagus cuniculus [1]): 35%; IC50 ([3]; read-out: IC50): 7.9 µM |
| Not Active |  | inactive | inactive | Not Active | CC1(C)OC(=O)c2c1ccnc2NCC(O)COc1ccccc1 (configuration not stated) | IC50 ([3]; read-out: IC50): 48.1 µM |
| Not Active |  |  |  |  | C=C1c2c(ncn(CCCn3ccnc3)c2=O)OC1(C)C | inhibition (Oryctolagus cuniculus [1]): 56%; IC50 ([3]; read-out: IC50): 47 µM |
| Not Active | Not Active |  |  |  | O=c1c2c(-c3ccc(Cl)cc3)csc2ncn1CCc1ccc(F)cc1 | inhibition (Oryctolagus cuniculus [7]): 56% |
|  | Not Active |  |  | Not Active | C=C1c2c(ncn(C)c2=O)OC12CCCCC2 | inhibition (Oryctolagus cuniculus [8]): 30% |
| Not Active |  | inactive | inactive | Not Active | Cc1nccc2c1C(=O)OC21CCCCC1 | IC50 ([3]; read-out: IC50): 16.1 µM |
|  |  | inactive | inactive | Not Active | CCC1(C)OC(=O)c2c1ccnc2N (configuration not stated) | inhibition (Oryctolagus cuniculus [8]): 21.5%; IC50 ([3]; read-out: IC50): 7 µM |
|  | Not Active | inactive | inactive |  | Cc1ccc(OCC(O)CNc2nccc3c2C(=O)OC3(C)C)cc1 (configuration not stated) | IC50 ([4]; read-out: IC50): 60.8 µM; inhibition (Oryctolagus cuniculus [8]): 36.5% |
| Not Active | Not Active |  |  | Not Active | C=C1c2c(nc[nH]c2=O)OC1(C)c1ccccc1 (configuration not stated) |  |
| Not Active | Not Active |  |  |  | Cc1sc2ncn(CCc3ccc(Cl)cc3)c(=O)c2c1C | IC50 ([4]; read-out: IC50): 56 µM |
|  | Not Active |  |  | Not Active | C=C1c2c(ncn(CC(O)CN3CCOCC3)c2=O)OC1(C)C (configuration not stated) | inhibition (Oryctolagus cuniculus [8]): 33% |
| Not Active | Not Active |  |  |  | C=C1c2c(ncn(CCCN3CCOCC3)c2=O)OC1(C)C | inhibition (Oryctolagus cuniculus [1]): 48% |
| Not Active | Not Active |  |  | Not Active | C=C1c2c(ncn(CCO)c2=O)OC1(C)C |  |
| Not Active | Not Active |  |  |  | Cc1sc2ncn(CCCn3ccnc3)c(=O)c2c1C | inhibition (Oryctolagus cuniculus [7]): 42% |
| Not Active | Not Active |  |  | Not Active | Cc1ccc(CCn2cnc3sc(C)c(C)c3c2=O)cc1 |  |
| Not Active |  | inactive | inactive | Not Active | CC1(C)OC(=O)c2c1ccnc2O | IC50 ([3]; read-out: IC50): 16.7 µM |
|  | Not Active | inactive | inactive |  | CC1(C)OC(=O)c2c1ccnc2NCC(O)COc1ccc(Cl)cc1 (configuration not stated) | IC50 ([4]; read-out: IC50): 48.1 µM; inhibition (Oryctolagus cuniculus [8]): 63% |
| Not Active | Not Active |  |  |  | O=c1c2c(-c3ccc(Cl)cc3)csc2ncn1CCc1ccccc1 | inhibition (Oryctolagus cuniculus [1]): 48% |

| IC50 [2] | IC50 [3] | inhibition [5] | inhibition [6] | IC50 [4] | Structure (SMILES) | further results |
| --- | --- | --- | --- | --- | --- | --- |
| Not Active | Not Active | inactive | inactive | Not Active | CC1(C)OC(=O)C(C(N)=S)=C1c1ccccc1 |  |
| Not Active | Not Active |  |  |  | Cc1sc2ncn(CCCN3CCOCC3)c(=O)c2c1C | inhibition (Oryctolagus cuniculus [1]): 53% |
| Not Active | Not Active | inactive | inactive | Not Active | O=c1[nH]ccc2c1c(=O)oc1ccccc12 |  |
| Not Active | Not Active | inactive | inactive | Not Active | CCOC(=O)C1=C(/C=C/N(C)C)C(C)(C)OC1=O |  |
|  |  | inactive | inactive |  | CC1(C)OC(=O)c2c1ccnc2NNC(N)=S | inhibition (Oryctolagus cuniculus [1]): 29%; inhibition (Oryctolagus cuniculus [8]): 26%; inhibition (Oryctolagus cuniculus [9]): 41% |
| Not Active | Not Active | inactive | inactive |  | Cc1nccc2c1C(=O)OC2(C)C | IC50 ([4]; read-out: IC50): 88 µM |
| Not Active | Not Active | inactive | inactive | Not Active | CC(N)C1=C(c2ccccc2)C(C)(C)OC1=O (configuration not stated) |  |
| Not Active | Not Active |  |  | Not Active | CC12CCCC=C1c1c(nc[nH]c1=O)O2 (configuration not stated) |  |
| Not Active |  | inactive | inactive | Not Active | CC1(C)OC(=O)c2c1ccnc2N1CCCCC1 | inhibition (Oryctolagus cuniculus [9]): 41.6% |
|  |  | inactive | inactive | Not Active | CC1(C)OC(=O)c2c1ccnc2S | IC50 ([2]; read-out: IC50): 79 µM; inhibition (Oryctolagus cuniculus [9]): 48% |
|  |  |  |  |  | C[C@@]12OC(=O)[C@]1([C@@H](O)[C@@H]1C=CCCC1)NC(=O)[C@@H]2CCCl [MARIZOMIB] | IC50 ([4]; read-out: IC50): 0.021 µM; IC50 ([2]; read-out: IC50): 0.0026 µM; IC50 ([3]; read-out: IC50): 0.46 µM |
| Not Active | Not Active | inactive | inactive | Not Active | CC1(C)OC(=O)C(C(N)=O)=C1/C=C/c1ccccc1 |  |
|  |  | inactive | inactive | Not Active | O=C1OC2(CCCCC2)c2ccnc(S)c21 | inhibition (Oryctolagus cuniculus [8]): 52%; inhibition (Oryctolagus cuniculus [9]): 20% |
|  |  | inactive | inactive | Not Active | CC1(C)OC(=O)c2c1ccnc2Nc1ccc(Cl)cc1 | inhibition (Oryctolagus cuniculus [8]): 24.5%; inhibition (Oryctolagus cuniculus [9]): 41.5% |
| Not Active |  | inactive | inactive | Not Active | O=C1OC2(CCCCC2)c2ccnc(O)c21 | IC50 ([3]; read-out: IC50): 27.8 µM |
|  | Not Active | inactive | inactive |  | Cc1cc(=O)oc2cc[nH]c(=O)c12 | IC50 ([4]; read-out: IC50): 8.7 µM; IC50 ([2]; read-out: IC50): 29.4 µM |
| Not Active | Not Active |  |  | Not Active | C=C1c2c(ncn(CC(O)COc3ccccc3)c2=O)OC1(C)C (configuration not stated) |  |
|  | Not Active | inactive | inactive | Not Active | CC1(C)OC(=O)c2c1ccnc2NCC(O)COc1ccc(F)cc1 (configuration not stated) | inhibition (Oryctolagus cuniculus [8]): 29% |
| Not Active | Not Active |  |  |  | O=c1c2c(-c3ccc(Cl)cc3)csc2ncn1CCc1ccc(Cl)cc1 | inhibition (Oryctolagus cuniculus [1]): 52% |
| Not Active |  | inactive | inactive | Not Active | Nc1nccc2c1C(=O)OC21CCCCC1 | IC50 ([3]; read-out: IC50): 8.4 µM |

Source: ChEMBL document CHEMBL3124927, “New C(4)- and C(1)-derivatives of furo[3,4-c]pyridine-3-ones and related compounds: evidence for site-specific inhibition of the constitutive proteasome and its immunoisoform” (Bioorg Med Chem Lett, 2014)
